Laboratory results reported in ChEMBL document CHEMBL1132155, “Endothelin antagonists: substituted mesitylcarboxamides with high potency and selectivity for ET(A) receptors” (J Med Chem, 1999).
In brackets after ≈: the same amount, converted by molar mass.

Experiments:
[1] = target: T1, Endothelin-1 receptor (Homo sapiens) (UniProt P25101); experiment: Competitive binding to Endothelin A receptor by displacement of [125I]ET1 (Relative IC50 was calculated as IC50 of compound/IC50 of TBC11251)
T1 sequence (whole entry): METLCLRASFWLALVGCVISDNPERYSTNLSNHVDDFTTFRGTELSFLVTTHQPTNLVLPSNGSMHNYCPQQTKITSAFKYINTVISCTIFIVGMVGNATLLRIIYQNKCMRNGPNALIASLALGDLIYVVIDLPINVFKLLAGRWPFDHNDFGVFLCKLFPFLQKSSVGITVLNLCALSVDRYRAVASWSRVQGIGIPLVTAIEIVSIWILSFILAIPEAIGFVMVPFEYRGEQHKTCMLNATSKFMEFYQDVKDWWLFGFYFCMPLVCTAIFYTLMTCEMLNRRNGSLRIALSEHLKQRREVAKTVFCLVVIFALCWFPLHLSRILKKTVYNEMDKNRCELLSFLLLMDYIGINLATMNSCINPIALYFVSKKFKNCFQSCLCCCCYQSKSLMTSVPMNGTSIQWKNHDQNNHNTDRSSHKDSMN

[2] = target: Endothelin receptor, ET-A/ET-B (Homo sapiens) (UniProt P24530+P25101); experiment: Compound was evaluated for the selectivity of ET-A receptors (ET-B IC50/ ET-A IC50); assay type: protein assay
Sequence of Endothelin receptor, ET-A/ET-B (Homo sapiens) (P24530 whole entry, looked up, one chain of several): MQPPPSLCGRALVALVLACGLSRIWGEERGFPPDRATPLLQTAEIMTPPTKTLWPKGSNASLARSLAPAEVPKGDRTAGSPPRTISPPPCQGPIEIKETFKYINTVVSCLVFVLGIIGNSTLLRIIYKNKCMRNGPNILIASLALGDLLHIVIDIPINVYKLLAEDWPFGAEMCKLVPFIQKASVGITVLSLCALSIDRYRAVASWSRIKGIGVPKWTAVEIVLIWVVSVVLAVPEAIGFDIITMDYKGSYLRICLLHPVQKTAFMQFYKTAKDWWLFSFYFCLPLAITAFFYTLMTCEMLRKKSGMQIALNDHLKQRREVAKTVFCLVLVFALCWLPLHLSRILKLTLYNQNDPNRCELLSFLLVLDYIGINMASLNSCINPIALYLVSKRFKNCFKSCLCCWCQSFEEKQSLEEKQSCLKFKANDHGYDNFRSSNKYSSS

[3] = Compound was evaluated for the biological half-life when administered orally in Acute Pulmonary Hypertension Rat Model; assay type: ADME, organism-based; details: in vivo, po
Summary of the method: (§1)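 Adult Harlan Sprague–Dawley rats received 50 mg/kg by gavage in 0.5% high-viscosity carboxymethyl cellulose (5 mL/kg). Serial 200 μL tail-vein blood samples were taken at selected times into heparin-coated tubes. Red cells were removed by centrifugation and plasma stored at −80 °C. Plasma proteins were precipitated with acetonitrile before HPLC analysis; serum half-life was derived from these samples.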

[4] = Compound was evaluated for the aqueous solubility (AS) in mg/mL (Measured in 0.2 M phosphate buffer of pH 7.4); assay type: physicochemical; details: read-out: AS
Summary of the method: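 Solubility measured in 0.2 M phosphate buffer, pH 7.4. Where a preformed sodium salt was used, it was measured in saline (9 mg/mL).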

Rattus norvegicus [5] = experiment: Compound was evaluated for the effective oral dose in Acute Pulmonary Hypertension Rat Model after administering 2 hours prior to experiment; assay type: functional
Summary of the method: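 Rat model of acute hypoxia-induced pulmonary hypertension. Compound given orally 2 h before hypoxia. Reported value is the lowest tested dose giving 90–100% inhibition of mean pulmonary arterial pressure; mean systemic arterial pressure and heart rate were also monitored. Some entries give % inhibition at 5 mg/kg.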

Rattus norvegicus [6] = experiment: Compound was evaluated for the biological half-life when administered orally in Acute Pulmonary Hypertension Rat Model; NM=Not measurable (T1/2 h); assay type: ADME, organism-based; details: in vivo, po; summary of the method: as §1

| Relative ET-A IC50 [1] | Selectivity [2] | half-life [3] [h] | solubility [4] [mg/mL] | T1/2 (Rattus norvegicus [6]) | Structure (SMILES) | Effective dose (Rattus norvegicus [5]) [mg/kg] |
| --- | --- | --- | --- | --- | --- | --- |
| 0.11 | 6970 | – | – | – | CC(=O)Oc1c(C)cc(C)c(NC(=O)c2sccc2S(=O)(=O)Nc2onc(C)c2Cl)c1C | – |
| 5.56 | 1530 | – | – | – | CCOC(=O)N(C(=O)c1sccc1S(=O)(=O)Nc1onc(C)c1Cl)c1c(C)cc(C)c(O)c1C | – |
| 0.13 | 7640 | 3.86 | – | – | COc1c(C)cc(C)c(CC(=O)c2sccc2S(=O)(=O)Nc2onc(C)c2Cl)c1C | – |
| 0.03 | 38400 | – | – | – | CC(=O)OCc1c(C)cc(C)c(NC(=O)c2sccc2S(=O)(=O)Nc2noc(C)c2Cl)c1C | – |
| 0.08 | 32900 | 2.3 | < 10 | – | Cc1cc(C)c(NC(=O)c2sccc2S(=O)(=O)Nc2onc(C)c2Cl)c(C)c1CC#N | 5 |
| 0.06 | 3500 | – | – | – | Cc1cc(C)c(NC(=O)c2sccc2S(=O)(=O)Nc2noc(C)c2Cl)c(C)c1CO | – |
| 0.5 | – | – | – | – | COCCOCCOCC(=O)Oc1c(C)cc(C)c(NC(=O)c2sccc2S(=O)(=O)Nc2onc(C)c2Cl)c1C | – |
| 1.97 | 1080 | – | – | – | Cc1noc(NS(=O)(=O)c2ccsc2C(=O)Nc2c(C)c(C)c(C)c(C)c2C)c1Cl | – |
| 0.21 | 41900 | – | – | – | COC(=O)c1c(C)cc(C)c(NC(=O)c2sccc2S(=O)(=O)Nc2onc(C)c2Cl)c1C | – |
| 0.25 | 9160 | – | – | – | Cc1nc(C)c(NC(=O)c2sccc2S(=O)(=O)Nc2onc(C)c2Cl)c(C)n1 | – |
| 5.63 | – | – | – | – | Cc1cc2c(cc1C(C)C(=O)c1sccc1S(=O)(=O)Nc1onc(C)c1Cl)OCO2 (stereo not drawn) | – |
| 0.06 | 56400 | 1.8 | < 10 | – | COc1c(C)cc(C)c(NC(=O)c2sccc2S(=O)(=O)Nc2onc(C)c2Cl)c1C | – |
| 0.11 | 10900 | 7.3 | 83 (≈ 182 mM) | – | Cc1cc(C)c(NC(=O)c2sccc2S(=O)(=O)Nc2onc(C)c2Cl)c(C)c1O | 5 |
| 0.79 | – | – | – | – | Cc1cc(C)c(C(=O)O)c(C)c1NC(=O)c1sccc1S(=O)(=O)Nc1onc(C)c1Cl | – |
| 0.1 | 14600 | 1.8 | < 10 | – | Cc1cc(C)c(NC(=O)c2sccc2S(=O)(=O)Nc2onc(C)c2C)c(C)c1CC#N | – |
| 0.16 | 36200 | – | – | – | COC(=O)c1cc(C)cc(C)c1NC(=O)c1sccc1S(=O)(=O)Nc1onc(C)c1Cl | – |
| 0.11 | 41700 | 2.1 | < 10 | – | Cc1cc(C)c(NS(C)(=O)=O)c(C)c1NC(=O)c1sccc1S(=O)(=O)Nc1onc(C)c1Cl | – |
| 56.4 | 95 | – | – | – | Cc1cc(C)c(CNC(=O)c2sccc2S(=O)(=O)Nc2onc(C)c2Cl)c(C)c1CC#N | – |
| 5.36 | – | – | – | – | Cc1cc2c(cc1C(CC(=O)O)C(=O)c1sccc1S(=O)(=O)Nc1onc(C)c1Cl)OCO2 (stereo not drawn) | – |
| 0.05 | 22200 | – | – | Not Active | COC(=O)Oc1c(C)cc(C)c(NC(=O)c2sccc2S(=O)(=O)Nc2onc(C)c2Cl)c1C | – |
| 0.06 | 27800 | 1.5 | 30 (≈ 57.8 mM) | – | Cc1cc(C)c(S(N)(=O)=O)c(C)c1NC(=O)c1sccc1S(=O)(=O)Nc1onc(C)c1Cl | 5 |
| 1 | 3210 | 4.1 | < 10 | – | Cc1cc2c(cc1CC(=O)c1sccc1S(=O)(=O)Nc1onc(C)c1Cl)OCO2 [SITAXENTAN] | 5 |
| 0.07 | 59400 | – | – | – | Cc1cc(C)c(OCC2CC2)c(C)c1NC(=O)c1sccc1S(=O)(=O)Nc1onc(C)c1Cl | – |

| Relative ET-A IC50 [1] | Selectivity [2] | half-life [3] [h] | solubility [4] [mg/mL] | T1/2 (Rattus norvegicus [6]) | Structure (SMILES) | Effective dose (Rattus norvegicus [5]) [mg/kg] |
| --- | --- | --- | --- | --- | --- | --- |
| 0.88 | – | – | – | – | Cc1cc(C)c(NC(=O)c2sccc2S(=O)(=O)Nc2onc(C)c2Cl)c(C)c1CN(C)C | – |
| 0.15 | – | – | – | – | Cc1cc(C)c(N2CCCC2)c(C)c1NC(=O)c1sccc1S(=O)(=O)Nc1onc(C)c1Cl | – |
| 0.04 | 111000 | 1.4 | 65 (≈ 138 mM) | – | Cc1cc(C)c(NC(=O)c2sccc2S(=O)(=O)Nc2onc(C)c2Cl)c(C)c1CO | 15 |
| 0.07 | 30400 | – | – | – | Cc1cc(C)c(NC(=O)c2sccc2S(=O)(=O)Nc2onc(C)c2C)c(C)c1CO | – |
| 0.06 | 8550 | 3.1 | 70 (≈ 146 mM) | – | Cc1cc(C)c(NC(=O)c2sccc2S(=O)(=O)Nc2noc(C)c2Cl)c(C)c1CC#N | – |
| 0.07 | 36600 | 1 | 50 (≈ 104 mM) | – | Cc1cc(C)c(N(C)C)c(C)c1NC(=O)c1sccc1S(=O)(=O)Nc1onc(C)c1Cl | – |
| 0.1 | 37700 | 1.8 | 37 (≈ 79.6 mM) | – | Cc1cc(C)c(NC(=O)c2sccc2S(=O)(=O)Nc2onc(C)c2Cl)c(C)c1C#N | – |
| 0.01 | 29200 | < 1 | 43 (≈ 83.8 mM) | – | COc1cc(C#N)c(NC(=O)c2sccc2S(=O)(=O)Nc2onc(C)c2Cl)c(OC)c1OC | – |
| 0.08 | 10800 | 3.9 | – | – | Cc1cc(C)c(CC(=O)c2sccc2S(=O)(=O)Nc2onc(C)c2Cl)c(C)c1O | – |
| 1.15e+06 | 0.004 | – | – | – | Cc1cc(C)c(CNC(=O)c2sccc2S(=O)(=O)Nc2onc(C)c2Cl)c(C)c1 | – |
| 3110 | 3 | – | – | – | Cc1noc(NS(=O)(=O)c2ccsc2C(=O)Nc2c(C)c(CC#N)c(C)c(CC#N)c2C)c1Cl | – |
| 0.21 | 16200 | – | – | – | Cc1cc(C)c(NC(=O)c2sccc2S(=O)(=O)Nc2onc(C)c2Cl)c(C)c1COC(=S)N(C)C | – |
| 0.05 | 23000 | – | – | – | Cc1cc(C)c(OCC(=O)O)c(C)c1NC(=O)c1sccc1S(=O)(=O)Nc1onc(C)c1Cl | – |
| 2.3 | 1630 | – | – | – | Cc1cc(C)c(OS(=O)(=O)N(C)C)c(C)c1NC(=O)c1sccc1S(=O)(=O)Nc1onc(C)c1Cl | – |
| 0.06 | 850000 | 0.5 | – | – | CC(=O)OCc1c(C)cc(C)c(NC(=O)c2sccc2S(=O)(=O)Nc2onc(C)c2Cl)c1C | 5 |
| 0.12 | 59900 | – | – | – | Cc1cc(C)c(NC(=O)c2sccc2S(=O)(=O)Nc2onc(C)c2Cl)c(C)c1CC(=O)O | – |
| 0.07 | 114000 | – | – | – | COC(=O)Cc1c(C)cc(C)c(NC(=O)c2sccc2S(=O)(=O)Nc2onc(C)c2Cl)c1C | – |
| 38.4 | 59 | – | – | – | Cc1cc2c(cc1C(CCBr)C(=O)c1sccc1S(=O)(=O)Nc1onc(C)c1Cl)OCO2 (stereo not drawn) | – |
| 0.1 | 7050 | 2.5 | 23 (≈ 52.3 mM) | – | Cc1cc(C)c(NC(=O)c2sccc2S(=O)(=O)Nc2onc(C)c2Cl)c(C)c1 | – |
| 0.09 | 22600 | – | – | – | Cc1cc(C)c(OC(=S)N(C)C)c(C)c1NC(=O)c1sccc1S(=O)(=O)Nc1onc(C)c1Cl | – |
| 0.24 | 9390 | – | – | – | Cc1cc(C)c(CC(=O)c2sccc2S(=O)(=O)Nc2onc(C)c2Cl)c(C)c1 | – |
| 0.06 | 160000 | – | – | – | CC(=O)OCc1c(C)cc(C)c(NC(=O)c2sccc2S(=O)(=O)Nc2onc(C)c2C)c1C | – |
| 0.34 | 6700 | – | – | Not Active | Cc1cc(C)c(OC(N)=O)c(C)c1NC(=O)c1sccc1S(=O)(=O)Nc1onc(C)c1Cl | – |
